For assay [1], the target named is Tyrosine-protein kinase receptor UFO (Homo sapiens) (UniProt P30530). In words: Inhibition of AXL (unknown origin) assessed as residual activity at 0.1 uM preincubated for 20 min followed by [gamma33P]ATP addition and measured after 120 mins by Hotspot assay relative to control. Particulars: time 140.0 min. Summed up: (§1)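 Radiometric HotSpot kinase assay. Kinase and substrate are combined in 20 mM Hepes pH 7.5, 10 mM MgCl2, 1 mM EGTA, 0.02% Brij35, 0.02 mg/mL BSA, 0.1 mM Na3VO4, 2 mM DTT and 1% DMSO. Compound is added and preincubated 20 min at room temperature. The reaction starts with ATP plus 33P-ATP at 10 µM final and runs 120 min at 25 °C. Filter-binding read-out, given as % activity remaining versus DMSO.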

Assay [2] deals with Serine/threonine-protein kinase PAK 3 (Homo sapiens) (UniProt O75914). The experiment in a line: Inhibtion of full length recombinant human N-terminal GST/His6-tagged PAK3 expressed in sf9 insect cells assessed as residual activity at 0.1 uM using tetra LRRWSLG as substrate preincubated for 20 min followed by [gamma33P]ATP addition and measured after 120 mins by Hotspot assay relative to control. Particulars: time 140.0 min. Summed up: as §1

In assay [3] the target is Mitogen-activated protein kinase 3 (Homo sapiens) (UniProt P27361). In words: Inhibition of ERK1 (unknown origin) assessed as residual activity at 0.1 uM preincubated for 20 min followed by [gamma33P]ATP addition and measured after 120 mins by Hotspot assay relative to control. The note with it: time 140.0 min. In a few lines: as §1
For assay [4], the target named is T1, Serine/threonine-protein kinase PAK 1 (Homo sapiens, UniProt Q13153). In words: Inhibition of PAK1 phosphorylation at ser144 residue in human MDA-MB-231 cells after 1 to 24 hrs by Western blot analysis. In kind it is cell-based. The note with it: dose 2.5-20 µM, time 1-24 hrs. In a few lines: (§2)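 Whole-cell extracts made from 1×10^6 treated cells in RIPA buffer (50 mM Tris/HCl pH 7.4, 150 mM NaCl, 1% NP-40, 0.25% deoxycholate, 1 mM EDTA, protease inhibitors). Proteins separated by SDS-PAGE, blotted to PVDF and blocked in 5% milk in TBS-T. Membranes probed for PAK1, phospho-PAK1 Ser144, Snail and actin, with β-actin as loading control. ECL detection.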
On the technique in general: Immunoblotting shows a protein as a band on a membrane.

Assay [5] deals with MDA-MB-231. The experiment in a line: Antiproliferative activity against human MDA-MB-231 cells assessed as growth inhibition at 1 uM after 72 hrs by Cell Titer-Glo assay relative to control. In kind it is functional. Particulars: read-out: GI. In a few lines:
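Cells kept at 37 °C in 5% CO2 and plated at 4000 per well. Treated with compound for 72 h. Viability read by CellTiter-Glo luminescence. Each compound run in duplicate, data as means ± SD.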
Background: In ATP-based viability assays light output follows the ATP content of the culture.

Assay [6] addresses ALK tyrosine kinase receptor (Homo sapiens) (UniProt Q9UM73). In words: Inhibition of ALK (unknown origin) assessed as residual activity at 0.1 uM preincubated for 20 min followed by [gamma33P]ATP addition and measured after 120 mins by Hotspot assay relative to control. The note with it: time 140.0 min. In a few lines:
as §1

In assay [7] the target is Mitogen-activated protein kinase kinase kinase kinase 1 (Homo sapiens) (UniProt Q92918). The experiment in a line: Inhibition of MAP4K1 (unknown origin) assessed as residual activity at 0.1 uM preincubated for 20 min followed by [gamma33P]ATP addition and measured after 120 mins by Hotspot assay relative to control. The note with it: time 140.0 min. In a few lines:
as §1

Assay [8] has as its system MDA-MB-231. In words: Antimigratory activity against human MDA-MB-231 cells after 24 hrs by inverted microscopic based Wound healing assay. The class given is functional, cell-based. The note with it: dose 0.25-1 µM. In a few lines: (§3)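 Cells grown to confluence and scratched with a sterile pipette tip, or placed at 1×10^5 cells in serum-free DMEM with 0.1% […] in the upper part of Matrigel-coated Boyden chambers over DMEM with 10% FBS. Compound treatment for 24 h at 37 °C. Read-out is wound distance from images or the count of invaded cells on the lower filter face after fixing and staining. Data given as means ± SD.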

In assay [9] the target is Vascular endothelial growth factor receptor 2 (Homo sapiens) (UniProt P35968). In words: Inhibition of VEGFR2 (unknown origin) assessed as residual activity at 0.1 uM preincubated for 20 min followed by [gamma33P]ATP addition and measured after 120 mins by Hotspot assay relative to control. Particulars: time 140.0 min. In a few lines: as §1
Assay [10] concerns the target Tyrosine-protein kinase ABL1 (Homo sapiens) (UniProt P00519). The experiment in a line: Inhibition of ABL1 (unknown origin) assessed as residual activity at 0.1 uM preincubated for 20 min followed by [gamma33P]ATP addition and measured after 120 mins by Hotspot assay relative to control. Particulars: time 140.0 min. In a few lines:
as §1

Assay [11] deals with Tyrosine-protein kinase JAK1 (Homo sapiens) (UniProt P23458). The experiment in a line: Inhibition of JAK1 (unknown origin) assessed as residual activity at 0.1 uM preincubated for 20 min followed by [gamma33P]ATP addition and measured after 120 mins by Hotspot assay relative to control. Particulars: time 140.0 min. Summed up:
as §1

Assay [12] concerns MDA-MB-231. In words: Antiinvasive activity against human MDA-MB-231 cells assessed as decrease is number of penetrated cells at 0.25 to 1 uM after 24 hrs by inverted microscopic based Transwell invasion assay relative to control. The class given is functional. On the set-up: scale not given: the % may be the effect or the level left. Particulars: dose 0.25-1 µM. In a few lines:
as §3

Assay [13] concerns the target Serine/threonine-protein kinase PAK 2 (Homo sapiens) (UniProt Q13177). The experiment in a line: Inhibtion of recombinant human N-terminal GST/His6-tagged PAK2 (D3 to R524 residues) expressed in sf9 insect cells assessed as residual activity at 0.1 uM using RRRLSFAEPG as substrate preincubated for 20 min followed by [gamma33P]ATP addition and measured after 120 mins by Hotspot assay relative to control. Particulars: time 140.0 min. Summed up:
as §1

For assay [14], the target named is Receptor-type tyrosine-protein kinase FLT3 (Homo sapiens) (UniProt P36888). The experiment in a line: Inhibition of FLT3 (unknown origin) assessed as residual activity at 0.1 uM preincubated for 20 min followed by [gamma33P]ATP addition and measured after 120 mins by Hotspot assay relative to control. The note with it: time 140.0 min. In a few lines: as §1
The target of assay [15] is T1, Serine/threonine-protein kinase PAK 1. The experiment in a line: Inhibition of PAK1 in human MDA-MB-231 cells assessed as reduction in snail protein expression at 2.5 to 20 uM after 1 to 24 hrs by Western blot analysis. The note with it: dose 2.5-20 µM, time 1-24 hrs. The class given is cell-based. Summed up:
as §2

Active and inactive are the calls of the source. The rule behind the calls is not given here.

T1 sequence (Q13153 whole entry): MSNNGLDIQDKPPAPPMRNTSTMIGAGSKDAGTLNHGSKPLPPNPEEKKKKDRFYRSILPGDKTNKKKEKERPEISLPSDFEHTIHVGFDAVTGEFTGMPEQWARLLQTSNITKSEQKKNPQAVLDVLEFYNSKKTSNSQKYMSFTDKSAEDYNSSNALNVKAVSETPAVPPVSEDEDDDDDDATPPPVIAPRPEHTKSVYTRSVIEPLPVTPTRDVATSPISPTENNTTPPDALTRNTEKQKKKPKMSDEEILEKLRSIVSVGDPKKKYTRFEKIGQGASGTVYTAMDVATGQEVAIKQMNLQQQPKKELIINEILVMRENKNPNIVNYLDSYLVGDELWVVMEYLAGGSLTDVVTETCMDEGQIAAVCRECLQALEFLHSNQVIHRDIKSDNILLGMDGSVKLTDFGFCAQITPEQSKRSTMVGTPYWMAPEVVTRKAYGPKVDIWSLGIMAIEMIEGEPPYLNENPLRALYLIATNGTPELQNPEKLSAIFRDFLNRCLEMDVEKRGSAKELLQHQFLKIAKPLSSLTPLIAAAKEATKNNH
Tyrosine-protein kinase receptor UFO (Homo sapiens), sequence (P30530 whole entry): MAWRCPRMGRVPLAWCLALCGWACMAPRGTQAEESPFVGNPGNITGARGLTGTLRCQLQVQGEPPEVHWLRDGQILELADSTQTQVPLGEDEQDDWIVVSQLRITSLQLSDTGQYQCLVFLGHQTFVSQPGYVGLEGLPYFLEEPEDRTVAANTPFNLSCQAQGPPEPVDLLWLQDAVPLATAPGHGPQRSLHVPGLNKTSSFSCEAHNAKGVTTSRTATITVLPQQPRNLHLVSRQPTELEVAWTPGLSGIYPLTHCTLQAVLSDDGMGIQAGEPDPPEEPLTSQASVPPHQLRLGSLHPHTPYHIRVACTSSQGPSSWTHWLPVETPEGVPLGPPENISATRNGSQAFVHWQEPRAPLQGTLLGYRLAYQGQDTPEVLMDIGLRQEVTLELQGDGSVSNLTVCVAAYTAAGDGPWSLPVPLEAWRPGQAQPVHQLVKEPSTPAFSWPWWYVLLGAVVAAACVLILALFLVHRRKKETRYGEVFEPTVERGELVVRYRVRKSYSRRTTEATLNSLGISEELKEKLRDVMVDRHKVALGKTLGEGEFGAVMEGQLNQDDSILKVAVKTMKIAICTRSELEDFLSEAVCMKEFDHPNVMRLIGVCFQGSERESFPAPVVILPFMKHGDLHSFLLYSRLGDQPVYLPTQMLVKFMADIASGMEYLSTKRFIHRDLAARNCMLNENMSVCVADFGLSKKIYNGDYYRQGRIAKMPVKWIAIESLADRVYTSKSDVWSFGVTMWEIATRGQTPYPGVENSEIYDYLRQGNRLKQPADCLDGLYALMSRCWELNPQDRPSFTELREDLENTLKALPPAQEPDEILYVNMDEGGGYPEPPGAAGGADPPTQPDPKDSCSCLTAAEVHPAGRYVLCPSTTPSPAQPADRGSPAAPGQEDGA
Serine/threonine-protein kinase PAK 2 (Homo sapiens), sequence (Q13177 whole entry, the tested form may be a part): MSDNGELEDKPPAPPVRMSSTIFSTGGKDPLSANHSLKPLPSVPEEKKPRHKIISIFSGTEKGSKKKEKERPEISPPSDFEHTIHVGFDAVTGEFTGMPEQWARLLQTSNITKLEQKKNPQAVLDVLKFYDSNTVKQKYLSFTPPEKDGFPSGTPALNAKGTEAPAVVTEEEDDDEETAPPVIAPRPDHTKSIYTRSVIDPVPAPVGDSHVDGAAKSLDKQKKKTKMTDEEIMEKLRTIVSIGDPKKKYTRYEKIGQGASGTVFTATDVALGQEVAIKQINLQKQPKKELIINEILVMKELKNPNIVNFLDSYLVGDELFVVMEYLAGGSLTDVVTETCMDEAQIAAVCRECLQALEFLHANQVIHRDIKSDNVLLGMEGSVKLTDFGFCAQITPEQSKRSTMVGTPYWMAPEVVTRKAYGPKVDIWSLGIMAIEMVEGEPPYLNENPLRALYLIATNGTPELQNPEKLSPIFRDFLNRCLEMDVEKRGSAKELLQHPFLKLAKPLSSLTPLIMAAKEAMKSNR
Vascular endothelial growth factor receptor 2 (Homo sapiens), sequence (P35968 whole entry): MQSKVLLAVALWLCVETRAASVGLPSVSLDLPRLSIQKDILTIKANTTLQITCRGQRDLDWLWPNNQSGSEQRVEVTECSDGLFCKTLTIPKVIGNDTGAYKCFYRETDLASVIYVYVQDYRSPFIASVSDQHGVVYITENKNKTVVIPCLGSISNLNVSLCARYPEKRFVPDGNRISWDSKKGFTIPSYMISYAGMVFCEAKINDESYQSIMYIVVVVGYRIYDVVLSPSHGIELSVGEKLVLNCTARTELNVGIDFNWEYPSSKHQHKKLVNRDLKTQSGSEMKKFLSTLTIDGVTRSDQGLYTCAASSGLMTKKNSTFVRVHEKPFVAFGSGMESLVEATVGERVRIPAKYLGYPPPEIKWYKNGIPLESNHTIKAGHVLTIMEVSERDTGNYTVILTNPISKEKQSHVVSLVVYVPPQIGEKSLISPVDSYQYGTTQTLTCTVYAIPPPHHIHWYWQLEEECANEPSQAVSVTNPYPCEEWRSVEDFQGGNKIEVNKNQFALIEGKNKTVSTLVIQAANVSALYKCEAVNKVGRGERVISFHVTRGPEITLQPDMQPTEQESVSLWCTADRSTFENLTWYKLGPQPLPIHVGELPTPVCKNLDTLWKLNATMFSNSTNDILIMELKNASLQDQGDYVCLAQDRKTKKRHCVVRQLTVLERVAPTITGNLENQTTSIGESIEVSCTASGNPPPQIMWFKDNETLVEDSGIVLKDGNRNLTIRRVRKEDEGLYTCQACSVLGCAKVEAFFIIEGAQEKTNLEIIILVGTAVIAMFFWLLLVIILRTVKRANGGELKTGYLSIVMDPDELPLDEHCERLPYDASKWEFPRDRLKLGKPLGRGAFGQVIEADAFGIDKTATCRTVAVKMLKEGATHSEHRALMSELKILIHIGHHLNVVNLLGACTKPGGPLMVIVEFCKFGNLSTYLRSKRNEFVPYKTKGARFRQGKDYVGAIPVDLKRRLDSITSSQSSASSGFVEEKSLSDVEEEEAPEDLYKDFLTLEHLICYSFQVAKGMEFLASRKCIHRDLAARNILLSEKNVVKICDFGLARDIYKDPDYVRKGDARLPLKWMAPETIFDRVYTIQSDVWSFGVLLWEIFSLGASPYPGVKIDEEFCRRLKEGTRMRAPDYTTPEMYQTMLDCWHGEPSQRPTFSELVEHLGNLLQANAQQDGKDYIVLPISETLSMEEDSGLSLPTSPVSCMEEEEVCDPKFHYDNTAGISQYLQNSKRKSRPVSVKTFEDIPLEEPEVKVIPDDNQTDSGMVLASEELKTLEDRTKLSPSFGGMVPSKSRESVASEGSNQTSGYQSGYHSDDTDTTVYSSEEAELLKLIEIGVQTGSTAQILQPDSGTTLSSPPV
Tyrosine-protein kinase JAK1 (Homo sapiens), sequence (P23458 whole entry): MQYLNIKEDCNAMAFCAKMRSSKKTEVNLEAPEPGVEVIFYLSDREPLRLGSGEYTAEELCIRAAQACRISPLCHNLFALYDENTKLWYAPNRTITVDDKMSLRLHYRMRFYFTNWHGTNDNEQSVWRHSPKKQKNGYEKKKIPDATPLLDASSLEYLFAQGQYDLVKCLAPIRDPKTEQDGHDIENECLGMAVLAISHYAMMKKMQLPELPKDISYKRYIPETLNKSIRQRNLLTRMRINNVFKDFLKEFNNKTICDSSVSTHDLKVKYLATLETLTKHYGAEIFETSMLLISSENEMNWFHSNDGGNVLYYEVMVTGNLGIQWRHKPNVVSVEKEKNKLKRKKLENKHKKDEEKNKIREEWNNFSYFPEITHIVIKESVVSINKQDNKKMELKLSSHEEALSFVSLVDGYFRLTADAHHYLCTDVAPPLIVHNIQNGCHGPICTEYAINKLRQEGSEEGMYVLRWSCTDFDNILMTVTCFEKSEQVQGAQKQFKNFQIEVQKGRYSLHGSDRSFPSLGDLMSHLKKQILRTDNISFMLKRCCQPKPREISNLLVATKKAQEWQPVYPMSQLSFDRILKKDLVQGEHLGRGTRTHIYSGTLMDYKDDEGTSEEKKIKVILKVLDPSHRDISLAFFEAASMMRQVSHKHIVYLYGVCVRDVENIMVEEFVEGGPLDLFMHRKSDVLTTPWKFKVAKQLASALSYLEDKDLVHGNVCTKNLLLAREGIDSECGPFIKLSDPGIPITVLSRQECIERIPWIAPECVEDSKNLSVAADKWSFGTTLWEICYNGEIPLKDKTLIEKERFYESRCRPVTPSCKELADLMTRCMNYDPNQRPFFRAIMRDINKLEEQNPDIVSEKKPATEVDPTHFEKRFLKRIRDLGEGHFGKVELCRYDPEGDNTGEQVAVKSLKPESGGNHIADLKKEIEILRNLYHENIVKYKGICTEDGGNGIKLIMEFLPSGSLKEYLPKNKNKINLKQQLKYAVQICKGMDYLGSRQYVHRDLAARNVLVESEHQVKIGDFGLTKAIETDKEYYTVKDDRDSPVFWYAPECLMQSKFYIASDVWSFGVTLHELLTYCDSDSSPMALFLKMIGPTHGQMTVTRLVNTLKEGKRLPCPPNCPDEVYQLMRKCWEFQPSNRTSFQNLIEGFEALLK
Mitogen-activated protein kinase 3 (Homo sapiens), sequence (P27361 whole entry): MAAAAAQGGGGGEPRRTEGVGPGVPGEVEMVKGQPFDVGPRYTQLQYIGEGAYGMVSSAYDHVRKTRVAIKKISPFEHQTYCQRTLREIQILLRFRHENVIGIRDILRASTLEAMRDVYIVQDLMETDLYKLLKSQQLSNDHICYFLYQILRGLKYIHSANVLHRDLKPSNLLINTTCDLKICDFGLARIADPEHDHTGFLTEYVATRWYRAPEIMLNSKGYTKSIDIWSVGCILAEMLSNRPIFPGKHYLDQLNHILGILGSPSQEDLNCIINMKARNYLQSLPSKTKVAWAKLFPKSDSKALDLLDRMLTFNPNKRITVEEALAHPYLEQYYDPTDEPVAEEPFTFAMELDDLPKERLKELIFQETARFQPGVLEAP

In the case of `Cc1cccn(-c2ccc(-c3ccc4c(C(=O)NCc5ccncc5)n[nH]c4c3)c(Cl)c2)c1=O`, the Activity in assay [1] is 88.4%; in [2] it was 33.9%; in assay [3], 99%; in assay [6], 97%; in [7], 89.6%; in the assay on MDA-MB-231 [8], “Dose-dependent effect”. For the same compound, the Activity in assay [9] is 92.4%; in assay [10], 106%; in assay [11], 88.7%; in the assay on MDA-MB-231 [12] it was below 40%; in [13] it was 28%; in assay [14], 98.8%. Moreover, the inhibition result in assay [4] is “Dose-dependent effect”. Also, the inhibition of growth at 1 µM in the assay on MDA-MB-231 [5] was 6.31%. For the same compound, in [15], the inhibition entry was “Active”.

For the origin of these results see ChEMBL document CHEMBL4706541, “Design and synthesis of 1H-indazole-3-carboxamide derivatives as potent and selective PAK1 inhibitors with anti-tumour migration and invasion activities” (Eur J Med Chem, 2020).
